# Results pooled from the literature.
# Each line is one published result; the experiments were not run side by side.
# Target: Mitogen-activated protein kinase kinase kinase 9 (MAP3K9, Homo sapiens, UniProt P80192)
Compound,read-out,mode,technique,concentration,quantity,value
Cc1ccc(C(=O)NCc2ccsc2)cc1C#Cc1cn(C(C)C)c2ncnc(N)c12,enzyme activity,inhibitor,,1 µM,activity vs control,25%
Cc1cc(NC(=O)c2cccc3cc(-c4cccc5[nH]nc(N)c45)ccc23)ccc1F,enzyme activity,inhibitor,,0.1 µM,activity vs control,96%
O=C(NCCCNc1nc(Nc2cccc(NC(=O)N3CCCC3)c2)ncc1I)c1cccs1,enzyme activity,inhibitor,radiometric,1 µM,remaining activity,4%
CCCOc1ccc([C@@H]2[C@@H](C(=O)O)[C@H](c3ccc4c(c3)OCO4)CN2CC(=O)Nc2c(CC)cccc2CC)cc1,cell-free assay,,competition with immobilised ligand,1 µM,remaining binding,93%
COc1cc(/C=C/C(=O)CC(=O)/C=C/c2ccc(O)c(OC)c2)ccc1O,enzyme activity,inhibitor,,1 µM,activity vs control,14%
NS(=O)(=O)c1ccc(CNc2nc(Nc3cccc(NC(=O)N4CCCC4)c3)ncc2Br)cc1,enzyme activity,inhibitor,radiometric,1 µM,remaining activity,30%
Cc1c[nH]c2nccc(Oc3c(F)cc(Nc4cc(Cl)nc(N)n4)cc3F)c12,cell-free assay,,competition with immobilised ligand,0.1 µM,remaining binding,89%
NS(=O)(=O)c1ccc(CNc2nc(Nc3cccc(CN4CCOCC4)c3)ncc2C2CC2)cc1,enzyme activity,inhibitor,radiometric,1 µM,remaining activity,72%
COc1cc2c(Nc3ccc(Br)cc3F)ncnc2cc1OCC1CCN(C)CC1,cell-free assay,,,0.5 µM,remaining signal,96.1%
CCOc1cc(-c2nncn2C)ccc1Nc1ncc2cc(C)nc(NCC(C)(C)C)c2n1,enzyme activity,inhibitor,FRET,1 µM,inhibition,38%
Cn1c(=O)n(-c2ccc(C(C)(C)C#N)cc2)c2c3cc(-c4cnc5ccccc5c4)ccc3ncc21,enzyme activity,inhibitor,,10 µM,remaining activity,67%
O=C(NCCCNc1nc(Nc2cccc(NC(=O)N3CCCC3)c2)ncc1C1CC1)C1CCC1,enzyme activity,inhibitor,radiometric,1 µM,remaining activity,31%
O=C(Nc1cnn(-c2csc(C(=O)NC3COC3)c2)c1)Nc1ccccc1Cl,enzyme activity,inhibitor,,5 µM,remaining activity,95.1%
C[C@H](c1ccnc(Nc2nc3ccc(-c4cc(N(C)C)ncn4)cc3[nH]2)c1)N1CCN(C(=O)CC(F)(F)F)CC1,cell-free assay,,competition with immobilised ligand,0.1 µM,remaining binding,100%
COc1cccc2c(NCc3ccccc3)nc(-n3c(N)nc4ccccc43)nc12,target engagement in cells,inhibitor,chemoproteomics,20 mM,inhibition,11.3%
O=C(Nc1cccc(Nc2ncc(Br)c(NCCc3cnc[nH]3)n2)c1)N1CCCC1,enzyme activity,inhibitor,radiometric,1 µM,remaining activity,5%
CNC(=O)c1cc(Oc2ccc(NC(=O)Nc3ccc(Cl)c(C(F)(F)F)c3)cc2)ccn1,enzyme activity,inhibitor,,0.3 µM,inhibition,-6%
COc1cccc(CNC(=O)c2nc3scc(COCc4ccc(C(=O)O)cc4)c3c(=O)[nH]2)c1,cell-free assay,,competition with immobilised ligand,1 µM,remaining binding,100%
N#CCCc1ccc2c(c1)-c1[nH]c3ccc([N+](=O)[O-])cc3c1CC(=O)N2,cell-free assay,,,0.5 µM,remaining signal,18.2%
CN(C)CC#Cc1ccc(OCCCc2sc(N3CCc4cccc(C(=O)Nc5nc6ccccc6s5)c4C3)nc2C(=O)O)c(F)c1,cell-free assay,,competition with immobilised ligand,1 µM,remaining binding,92%
Cc1nn(CC(F)(F)F)cc1Nc1ncc(C2CC2)c(NCCc2c[nH]cn2)n1,enzyme activity,inhibitor,radiometric,1 µM,remaining activity,72%
